Experimental data published in the RNAGym collection of RNA variant scans (doi:10.1126/science.aae0568).
Variants at the floor of the assay were thinned out.

B1: tRNA (parent)
chain: GUUCCGUUGGCGUAAUGGUAACGCGUCUCCCUCCUAAGGAGAAGACUGCGGGUUCGAGUCCCGUACGGAACG

Variants of: B1
Experiment: yeast fitness relative to wild type (ratio to wild type); higher = fitter; tRNA-Arg(CCU), competitive growth, 37 C, YPD
How it was run: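 The tRNA-Arg(CCU) gene variants were made by chemical synthesis with a 3% per-site mutation rate at 69 sites and inserted at the native genomic locus of Saccharomyces cerevisiae. After pooling, the strains were competed in YPD at 37°C for 24 hours in six parallel replicates. Gene amplicons from the start population and each end population were read by 100-nucleotide paired-end sequencing, and Darwinian fitness relative to wild type was taken from genotype frequency changes. Genotypes needed ≥ 100 starting reads, and estimates < 0.5 were set to 0.5.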

Variant | yeast fitness
GUUACGUUGGCGUAAUGGUACUGCGUCUCCCUCCUAAGGAGAAGACUGCCAGUUCGAGUCCCGUACGGAUCG | 0.559
GUUACGUUGGCGUGAUGGUAACGCGUCUCCCUCCUAAGGAGAAGACUGCGGCUUCGAGUCCCGUAUGGAACG | ≤ 0.5
GUUACGUUGGCGUAAUGGUCACGCGUCUCCCUCCUAAGGAGAAGACUGCGGGUUCGAGUCCCGUACGGAACG | 0.64
GUUACGUUGGCGUAAUGGUGACGCGUCUCCCUCCUAAGGAGAAGACUGCGGGUUCGAGUACCGUACGGACCG | ≤ 0.5
GUUACGUUGGCGUCAUGGUAACGCGUCUCCCUCCUAAGGAGAAGACUGCGGGUUCGAGUCCCGUACGGAACG | 0.591
GUUACGUUGGCGUGGUGGUAACGCGUCUCCCUCCUAAGGAGAAGACUGCGGGUUCCAGUCCCGUACGGAACG | ≤ 0.5
GUUACGUUGGCGUACUGGUAACGCGUCUCCCUCCGAAGGAGAAGACUGCGGGUUCGAGUCCCGUACGGAACG | ≤ 0.5
GUUACGUUGGCGUUAUGGUAACGCGUCUCCCUCUUAAGGAGAAGACUGCGGGUUCGAGUCCCGUACGGAACG | 0.763
GUUACGUUGGCGUACUGGUAACGCGUCUCCCUCCUAAGGAGAAGACUGCGGGUUCGAGUCCCGUACGGAACG | 0.544
GUUACGUUGGCGUAUUGGUAACGCGUCUCCCUCCUAAGGAGAAGACUGCGGGUUCGAGUCCCGUACGGAACG | 0.645
GUUACGUUGGCGUUAUGGUCACGCGUCGCCCUCCUAAGGAGAAGACUGCGGGUCCGAGUCCCGUACGGAACG | ≤ 0.5
GUUACGUUGGCGUCAUGGUACUGUGUCUUCCUCCUAAGGAGAAGACUGCGGGCUCGAGUCCCGUACGGAACG | 0.568
GUUACGUUGGCGUAUUGGUAACGCGUCUCCCUCCUAAGGAGGAGACUGCGGGUUCGAGUCUCGUACGGAACG | ≤ 0.5
GUUACGUUGGCGUAAUGGUCACGCGUCUCCCUCCUAAGGAGCAGACUGCGGGUCCGAGUCCCGUACGGAACG | ≤ 0.5
GUUACGUUGGCGUAAUGGUUACGCGUCUCCCUCAUAAGGAGAAGACUGCGGGUUCGAGUCCCCUACCGUACG | ≤ 0.5
GUUACGUUGGCGUUAUGGUAACGCGUCUUCCUCCUAAGGAGAAGACUGCGGGUUCGAGUCCCGUACGGAACG | 0.657
GUUACGUUGGCGUCAUGGUAACGUAUCUCCCUCAUAAGGAGAAGACUGCGGGUUCGAGUCCCGUACGGAACG | 0.571
GUUACGUUGGCGUAGUGGUAACGCGUCUCCCCCCCAAGGAGAAGACUGCGGGUUCGAGUCCCGUACCGUACG | ≤ 0.5
GUUACGUUGGCGUAGUGGUAACGCGUCUCCCUCCUAAGGAGAAGACUGCGGGUUCCAGUCCCGUACGGAACG | 0.583

Variant | yeast fitness
GUUACGUUGGCGUAGUGGUAACGCGUCUCCUUUCUAAGGAGAAGACUGCGGGUUCGAGUCCCGUACGGAACG | ≤ 0.5
GUUACGUUGGCGUAAUGGUACUGCGUCUCCCUCCUAAGGAGAAGACUGCCGGUUCGAGUCCCGUACGGAACG | 0.617
GUUACGUUGGCGUCAUGGAAACGCGUCUCCCUCCUAAGGAGAAGACUGCGGGUUCGAGUCCCGUACGGCACG | 0.53
GUUACGUUGGCGUAUUGCUAACGCGUCUCCCUCCUAAGGAGAAGACUGCGGGUUCCAGUCCCGUACGGAACG | ≤ 0.5
GUUACGUUGGCGUUAUGGUCACGCGUCGCCCACCUAAGGAGAAGACUGCGGGUUCGAGUCCCGUACGGAACG | ≤ 0.5
GUUACGUUGGCGUAGUAGUACCGCGUCACCCUCCUAAGGUGAAGACUGCGGGUUCGAGUCCCGUACGGAACG | ≤ 0.5
GUUACGUUGGCGUAAUGGUGACGCGUCUCCCUCUUAAGGAGAAGACUGCGGGUUCGAGUCCCGUACGGAACG | ≤ 0.5
GUUACGUUGGCGUAGUGGUAACGCGUCUCCCUGCUAAGGAGAAGACUGCGGGUUCGAGUACCGUACGGACCG | 0.599
GUUACGUUGGCGUAAUGGUUACGUGGUUCCCUCCUCAGGAGAAGUCUGCGGGUUGGAGUCCCGUACGGAACG | 0.607
GUUACGUUGGCGUUAUGGUCACGCGUCGCCCUCCUAAGGAGAAGACUGCGGGUUCGAGUCCCGUAUGGAACG | 0.557
GUUACGUUGGCGUAAUGGUCACGCGUUUCCCUCCUAAGGAGAAGACUGGGGGUUCGAGUCCCGUACGGAACG | ≤ 0.5
GUUACGUUGGCGUUAUGGUCACGCGUCGCCCUCCUAAGGAGAAGACUGCGGGUUCGAGUCCCUUACGGCACG | ≤ 0.5
GUUACGUUGGCGUAAUGGUCACGCGUUUCCCCCCUAAGGAGAAGAUUGCGGGUUCGAGUCCCGUACGGAACG | ≤ 0.5
GUUACGUUGGCGUAGUGGUAACGCGUCUCCCUUCUAAGGAGAAGACUGCGGGUUCGAGUCCUGUACGGAACG | ≤ 0.5
GUUACGUUGGCGUGAUGGUAACGCGUCUCCCUCCUAAGGAGAAGACUGAGGGUUCGAGUCCCGUACGGAACG | ≤ 0.5
GUUACGUUGGCGUGAUGGUAACGCGUCUCGCUCCUAAGGAGAAGGCUGCGGAUUCGAGUCCCAUACGGAACG | ≤ 0.5
GUUACGUUGGCGUUAUGGUAACGCGUCUCCCUCCUAAGGAGACGACUGCGGGUUCGAGUCCCGUUCGGAACG | ≤ 0.5
GUUACGUUGGCGUAGUGGUAACGCGUCUCCCUCCUAAGGAGAAGACUGCGGGUUCCAGUACCGUACGGAACG | ≤ 0.5
GUUACGUUGGCGUGAUGGUAACCCGUCUCCCUCCUAAGGAGAAGACUGCGGGUUCGAGUCCCGUGCGGAACG | ≤ 0.5
